Hits are enriched below; roughly 1.5% of the tested compounds scored in any of these assays.
FLuc stim CS – affects firefly luciferase, flagging false hits in luciferase stimulation screens; P08659; ATPlite luciferase biochemical, luminescence, 10 min; 0 = ATP-free wells, 1 = DMSO control; activation factor at 10 µM; 200,000 tested, under 10 active; AID 1027;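 active = luciferase activation factor, scaled between plate controls, of at least 2 with compound at 10 µM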
Target sequence (P08659 whole entry, looked up): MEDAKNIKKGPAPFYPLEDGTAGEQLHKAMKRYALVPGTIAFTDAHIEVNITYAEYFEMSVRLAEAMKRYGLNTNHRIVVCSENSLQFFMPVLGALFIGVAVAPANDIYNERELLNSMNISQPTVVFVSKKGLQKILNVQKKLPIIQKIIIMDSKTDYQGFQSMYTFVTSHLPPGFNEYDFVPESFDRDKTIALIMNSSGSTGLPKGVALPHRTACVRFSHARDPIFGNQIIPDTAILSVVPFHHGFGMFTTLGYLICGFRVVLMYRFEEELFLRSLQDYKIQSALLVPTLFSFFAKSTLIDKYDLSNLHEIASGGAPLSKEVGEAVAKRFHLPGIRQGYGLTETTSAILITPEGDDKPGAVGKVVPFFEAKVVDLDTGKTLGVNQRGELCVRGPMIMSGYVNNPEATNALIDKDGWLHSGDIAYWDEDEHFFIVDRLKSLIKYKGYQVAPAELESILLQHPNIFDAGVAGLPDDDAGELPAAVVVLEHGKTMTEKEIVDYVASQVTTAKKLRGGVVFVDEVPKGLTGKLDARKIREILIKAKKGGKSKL
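System: luciferase plus luciferin reagent, cell-free; medium: PBS as buffer for the ATP substrate; dosing: test compounds dosed from 2 mM stocks in 100% DMSO; timing: 10 min post-reagent at room temperature; measured by: luminescence measurement of luciferase light output; evaluation: luciferase activation, seen as luminescence increase over controls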
PPC-1+TRAIL kill – kills PPC-1 cancer cells in the presence of TRAIL; actives 0.41% (n = 220,000); PPC-1 cells + TRAIL, ATPLite viability luminescence; cell killing (% activity), % at 4 µM or 5 µM;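 active = cell killing above 50% in the first pass at 4 µM, then a duplicate retest at 5 µM averaging 50% or more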;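 note: plate controls were cells with TRAIL plus DMSO for no effect and medium-only wells lacking cells for full effect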
FLuc inh counter – Photinus pyralis luciferase inhibition counter-screen | ATPLite firefly luciferase biochemical luminescence, 10 min | inhibition, % at 10 µM | P08659 | AID 1006 | actives 1.5% (n = 200,000);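 active = inhibition above about 50% when tested at 10 µM, limit read from the data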
TRAIL sens C8 – caspase-8 TRAIL sensitization | NB7+C8 cells + TRAIL, ATPlite viability luminescence | inhibition (viability loss, TRAIL sensitization), % at 10 µM | actives 1% (n = 360,000) | AID 624354;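 active = compounds causing at least 50% loss of cell viability in the single-dose screen, relative to plate controls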
Active calls of the source: *.

COc1ccc(NC(=O)c2cc(-c3ccncc3)nc3ccc(Br)cc23)cc1OC was read as TRAIL sens C8 54*.
`Cc1ccc(-c2nc3ccsc3c(=O)[nH]2)cc1` gave FLuc stim CS 0.3, PPC-1+TRAIL kill 27, FLuc inh counter 75* and TRAIL sens C8 42.
COc1ccc(CCNC(=O)CC(C)(C)CC2=NS(=O)(=O)c3ccccc3N2)cc1OC was read as TRAIL sens C8 -9.
CCOc1cc(C(=O)Nc2cc(C)ccn2)cc(OCC)c1OCC was read as FLuc stim CS 1, PPC-1+TRAIL kill 6, FLuc inh counter 0 and TRAIL sens C8 7.
O=C1C=C(NCCc2cc(Br)c(O)c(Br)c2)C(=O)c2ncccc21 was read as TRAIL sens C8 57*.
`CCCCCCCCOC(=O)c1c(CSC(=N)N)n(C)c2cc(Br)c(OC(C)=O)cc12` gave PPC-1+TRAIL kill -2 and TRAIL sens C8 92*.
`Cc1ccc(NC(=O)c2cc3ccccc3oc2=O)cc1S(=O)(=O)N(C)C` gave FLuc stim CS 0.1, PPC-1+TRAIL kill 28, FLuc inh counter 87* and TRAIL sens C8 56*.
For O=C(CCl)Nc1cccc(Oc2ccccc2)c1 the results were FLuc stim CS 0.9, PPC-1+TRAIL kill 5, FLuc inh counter 12 and TRAIL sens C8 87*.
Screening COc1ccc(Cn2c(SCc3ccccc3C)nc3cc(OC)c(OC)cc3c2=N)cc1 returned FLuc stim CS 1.1, PPC-1+TRAIL kill 8, FLuc inh counter -7 and TRAIL sens C8 86*.
`COC(=O)[C@H]1C[C@@]2(O)CN(S(=O)(=O)c3ccc(C)cc3)C[C@@]2(OC(=O)Nc2cccs2)C[C@H]1C(=O)OC` gave TRAIL sens C8 5.
COc1ccc2nc(-c3ccc(N)cc3)[nH]c2c1 was read as FLuc stim CS 0.4, PPC-1+TRAIL kill 25, FLuc inh counter 65* and TRAIL sens C8 34.
`CC(=O)Nc1cccc(-c2nc3ccccc3o2)c1` gave TRAIL sens C8 8.
Screening CCn1cc([N+](=O)[O-])c(C(=O)NCc2ccc3c(c2)OCO3)n1 returned TRAIL sens C8 -1.
Screening COC(=O)Cc1ccc(NC(=S)N2CCN(C)CC2)cc1 returned FLuc stim CS 0.4, PPC-1+TRAIL kill 21, FLuc inh counter 56* and TRAIL sens C8 -2.
COC(=O)Nc1nnc(-c2ccccc2OC)s1 was read as PPC-1+TRAIL kill 23 and TRAIL sens C8 18.
Cc1cc(C)n2nc(C(=O)Nc3ccc4c(c3)OCCO4)nc2n1 was read as TRAIL sens C8 51*.
`COc1ccc(C=NNC(=O)NN=Cc2ccc(OC)c(OC)c2)cc1OC` gave TRAIL sens C8 72*.
COC(=O)CSc1nc2cc(C)ccc2cc1C#N was read as FLuc stim CS 1, PPC-1+TRAIL kill 42, FLuc inh counter -1 and TRAIL sens C8 56*.
For Cc1noc(C)c1COC(=O)c1cc(S(=O)(=O)N2CCOCC2)ccc1F the results were TRAIL sens C8 -14.
For CC(=O)C1=C(C)NC(=O)NC1c1ccc(Cl)cc1 (configuration not stated) the results were FLuc stim CS 1.1, PPC-1+TRAIL kill -22, FLuc inh counter -7 and TRAIL sens C8 4.
`C=CCn1c(=N)n(CC(=O)c2ccc(Br)s2)c2ccccc21` gave FLuc stim CS 1, PPC-1+TRAIL kill 6, FLuc inh counter -3 and TRAIL sens C8 12.
`COc1ccc(C=C2C(=O)OC(C)(C)OC2=O)cc1OC` gave PPC-1+TRAIL kill 9 and TRAIL sens C8 7.
Screening COC(=O)c1c(-c2ccccc2)csc1NC1=NS(=O)(=O)c2ccccc21 returned FLuc stim CS 0.3, PPC-1+TRAIL kill 40, FLuc inh counter 65* and TRAIL sens C8 73*.
O=C(Nc1cc(C(F)(F)F)cc(C(F)(F)F)c1)Nc1cnn(-c2ccc([N+](=O)[O-])cc2)c1C(F)(F)F was read as PPC-1+TRAIL kill 17 and TRAIL sens C8 47*.
Screening CC(Oc1ccccc1)C(=O)Nc1nnc(C2CCCCC2)s1 (configuration not stated) returned FLuc stim CS 1.1, PPC-1+TRAIL kill 1, FLuc inh counter -5 and TRAIL sens C8 6.
Screening COc1ccc(-c2cn3cccc(C)c3n2)cc1Br returned FLuc stim CS 0.4, PPC-1+TRAIL kill 28, FLuc inh counter 57* and TRAIL sens C8 22.
For O=c1c2c(nc3cc(-c4ccc(Br)cc4)[nH]n13)CCCC2 the results were FLuc stim CS 0.4, FLuc inh counter 58* and TRAIL sens C8 43.
`Oc1ccc(N=Nc2n[nH]c(-c3ccccc3)n2)cc1` gave FLuc stim CS 0.4, PPC-1+TRAIL kill 14, FLuc inh counter 59* and TRAIL sens C8 33.
COc1ccc2sc3ccccc3c(=O)c2c1 was read as FLuc stim CS 0.8, PPC-1+TRAIL kill 8, FLuc inh counter 24 and TRAIL sens C8 3.
`COc1ccc(-c2cc3ccccc3c(=O)o2)cc1` gave TRAIL sens C8 53*.
`COc1cccc(C2CC(=O)C3=C(C2)Nc2ccccc2N(C(=O)CCC(=O)O)C3c2ccc(F)cc2)c1` (configuration not stated) gave PPC-1+TRAIL kill 16 and TRAIL sens C8 15.
For CCC(=O)Nc1ccc(C2C(=O)c3ccccc3C2=O)cc1 the results were TRAIL sens C8 73*.
`Cc1ccc2cc(/C=N/NC(=O)c3ccc(F)cc3)c(Cl)nc2c1` gave FLuc stim CS 1, FLuc inh counter 0 and TRAIL sens C8 6.
Screening OC(CN1CCN(Cc2ccccc2)CC1)c1ccc(F)cc1 (configuration not stated) returned FLuc stim CS 1, PPC-1+TRAIL kill 58*, FLuc inh counter -2 and TRAIL sens C8 -4.
For O=C(COc1ccccc1[N+](=O)[O-])Nc1cccnc1 the results were FLuc stim CS 0.8, PPC-1+TRAIL kill 19, FLuc inh counter 21 and TRAIL sens C8 6.
Screening COc1ccc(OC)c2c1sc(=NC(=O)c1ccco1)n2C returned FLuc stim CS 1.1, PPC-1+TRAIL kill 6, FLuc inh counter -7 and TRAIL sens C8 4.
C=C(C)c1cc2c(ccc3ccc(=O)oc32)o1 was read as TRAIL sens C8 87*.
`CC(=O)c1ccc2ccccc2c1OC(=O)c1ccncc1` gave TRAIL sens C8 -7.
For Cc1nc2ccc(NC(=O)Cc3ccccc3F)cc2s1 the results were FLuc stim CS 0.5, PPC-1+TRAIL kill 34, FLuc inh counter 54* and TRAIL sens C8 26.
Screening C#CCOCCOCCOCCNc1nc(N2CCN(C(=O)CCCCCCCCCCNC(=O)Cn3cc(C[C@@H](C)O)nn3)CC2)nc(N2CCN(C(=O)CCCCCCCCCCNC(=O)[C@@H]([C@H](C)CC)n3cc(CCCCCN)nn3)CC2)n1 returned TRAIL sens C8 93*.
Screening CCc1cc2c(COC(=O)c3cc(S(=O)(=O)N4CCOCC4)ccc3F)cc(=O)oc2cc1O returned TRAIL sens C8 75*.
For Nc1[nH]c(C(=O)c2ccccc2)c(-c2ccccc2C(F)(F)F)c1C(=O)NCc1ccc(F)cc1 the results were TRAIL sens C8 -4.
`O=C(NCc1ccccc1)c1nc2ccccc2s1` gave FLuc stim CS 1, PPC-1+TRAIL kill -9, FLuc inh counter 2 and TRAIL sens C8 -4.
For Cc1ccc(CC#N)c(-c2c(CC#N)ccc(C)c2C)c1C the results were TRAIL sens C8 -3.
Screening COc1cc(/C=N/N=C2/C(=O)Nc3ccccc32)ccc1O returned FLuc stim CS 0.1, PPC-1+TRAIL kill 22, FLuc inh counter 94* and TRAIL sens C8 74*.
`O=C(Nc1nnc(SCCN2CCOCC2)s1)C1CC(=O)N(c2ccc(F)cc2)C1` (configuration not stated) gave TRAIL sens C8 -12.
For Cc1ccnc(NC(=S)NC(=O)c2ccco2)c1 the results were FLuc stim CS 0.4, PPC-1+TRAIL kill 27, FLuc inh counter 61* and TRAIL sens C8 53*.
`CCCn1c(Nc2nc3ccccc3n2C)nc2ccccc21` gave FLuc stim CS 1, PPC-1+TRAIL kill 7, FLuc inh counter -3 and TRAIL sens C8 53*.

Assay outcomes from PubChem.
